From article PMC5034805 (Journal of Clinical Pharmacology, 2015)
Entries after “also recorded” stand apart in the source; their conditions may differ. Read-outs that look alike come from different tables or passages of the source.

Legend:
P‐glycoprotein (P‐gp) = conditions: in vitro; cited from earlier work
[1] = Ketoconazole drug–drug interaction study: romidepsin plasma pharmacokinetics; format: in vivo, human (patients with advanced cancer)
CYP3A4 = conditions: at plasma concentrations that are effective; cited from earlier work
[2] = patients with CTCL or PTCL; cited from earlier work
CYP enzymes = conditions: at plasma concentrations that are effective; cited from earlier work
[3] = Rifampin drug–drug interaction study: romidepsin plasma pharmacokinetics; format: in vivo, human (patients with advanced cancer)
hepatocytes = conditions: cited from earlier work
CYP1A1 = conditions: at plasma concentrations that are effective; cited from earlier work
BCRP = conditions: in vitro; cited from earlier work
CYP2B6 = conditions: at plasma concentrations that are effective; cited from earlier work
[4] = Safety evaluation in the rifampin interaction study; format: in vivo, human (patients with advanced cancer); conditions: in two patients; romidepsin 14 mg/m^2 with rifampin 600 mg
Summary of the method: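 Antiemetic prophylaxis; K or Mg supplemented below 3.8 or 0.85 mmol/L. Monitoring through closeout (days 15–20): AE type, severity and relatedness, examinations, vital signs, ECGs, concomitant medications, clinical labs. Summarised descriptively.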

α1‐acid‐glycoprotein = conditions: primarily to α1-acid-glycoprotein; cited from earlier work
[5] = Safety evaluation in the ketoconazole interaction study; format: in vivo, human (patients with advanced cancer)
[6] = cited from earlier work
CYP3A = conditions: strong inhibitor of CYP3A; cited from earlier work
[7] = coadministration with ketoconazole vs alone
[8] = human, plasma, intravenous, 8 mg/m2
[9] = coadministration with rifampin 600 mg vs alone
[10] = human, plasma, intravenous, 14 mg/m2

## C/C=C1\NC(=O)[C@H]2CSSCC/C=C/[C@H](CC(=O)N[C@H](C(C)C)C(=O)N2)OC(=O)[C@H](C(C)C)NC1=O [Romidepsin]
P‐glycoprotein (P‐gp)
  Substrate of the efflux transporter P-glycoprotein (P-gp): substrate
[1]; coadministration with ketoconazole 400 mg vs alone
  Increase of mean romidepsin Cmax: ~10%
[1]; [7]
  Change of romidepsin clearance: decreased
  Change of romidepsin volume of distribution: decreased
[1]; [8]
  Tmax: 3.5 h
  Vd: 236 L
  clearance: 282 mL/min
  half-life: 9.7 h
[1]; human, plasma, iv, 8 mg/m^2
  AUC(0-inf): 915 ng·h/mL
  Cmax: 229 ng/mL
[1]; romidepsin + ketoconazole vs romidepsin alone, Hodges-Lehmann estimate
  Median Difference of Tmax: 0
CYP3A4
  Induction of CYP3A4: nor is it an inducer
[2]
  Effect of polymorphic variants of CYP3A on systemic exposure: did not affect
CYP enzymes
  Inhibition of CYP enzymes: does not inhibit
[3]; [9]
  Decrease of romidepsin clearance: approximately 44%
  Decrease of romidepsin volume of distribution: ~52%
  Increase of mean romidepsin Cmax: ~60%
[3]; [10]
  Tmax: 2.98 h
  Vd: 162 L
  clearance: 193 mL/min
  half-life: 9.7 h
[3]; human, plasma, iv, 14 mg/m^2
  AUC(0-inf): 2230 ng·h/mL
  Cmax: 571 ng/mL
hepatocytes
  Uptake into hepatocytes: actively taken up into the liver; also recorded: active process
CYP1A1
  Induction of CYP1A1: nor is it an inducer
BCRP
  Substrate of BCRP: not a substrate
CYP2B6
  Induction of CYP2B6: nor is it an inducer
[4]
  Treatment-emergent SAEs: 8
α1‐acid‐glycoprotein
  Protein binding: highly protein bound
[5]; romidepsin 8 mg/m^2 with ketoconazole 400 mg
  Deaths during the treatment period: No deaths
[6]; given on days 1, 8, and 15 of a 28-day cycle
  Maximal tolerated dose (MTD): 13.3 mg/m^2
[6]; given on days 1 and 5 in a 21-day cycle
  Maximal tolerated dose (MTD): 17.8 mg/m^2
[6]; phase 1 dose escalation
  Dose-limiting toxicities: fatigue, nausea, vomiting, thrombocytopenia (transient and grade 3) and neutropenia

## CC(=O)N1CCN(c2ccc(OCC3COC(Cn4ccnc4)(c4ccc(Cl)cc4Cl)O3)cc2)CC1 (centres unmarked) [ketoconazole]
CYP3A
  Increase of AUC of CYP3A substrates: ≥ 5 fold
[5]; ketoconazole 400 mg daily days 4-8 with romidepsin 8 mg/m^2
  Increases in liver enzymes AST or ALT: not observed
